Data taken from ChEMBL document CHEMBL4229360, “Antimalarial agents against both sexual and asexual parasites stages: structure-activity relationships and biological studies of the Malaria Box compound 1-[5-(4-bromo-2-chlorophenyl)furan-2-yl]-N-[(piperidin-4-yl)methyl]methanamine (MMV019918) and analogues” (Eur J Med Chem, 2018).

Experiments:
[1] = Cardiotoxicity in Langendorff perfused Wistar rat heart assessed as cycle length interval time at 3 uM by electrocardiography (reference value: 217.15 to 242.23 milliseconds); assay type: toxicity, tissue-based
Plasmodium falciparum [2] = test: Antiplasmodial activity against chloroquine-resistant Plasmodium falciparum W2 after 72 hrs by lactate dehydrogenase assay; assay type: functional, organism-based; conditions: W2, 72 h
How it was run: (§1)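 Asynchronous blood-stage cultures at 1–1.5% parasitemia and 1% final hematocrit in human A+ RBCs, RPMI 1640 with 1% AlbuMax, hypoxanthine, HEPES and glutamine. Serial dilutions from DMSO stocks, final DMSO <1%. Incubated 72 h at 37 °C under 1% O₂/5% CO₂. IC50 is the mean of ≥3 experiments in duplicate.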

Plasmodium falciparum [3] = test: Antiplasmodial activity against Plasmodium falciparum asexual stage forms; assay type: functional, organism-based
[4] = Cardiotoxicity in Langendorff perfused Wistar rat heart assessed as cycle length interval time at 1 uM by electrocardiography (reference value: 217.15 to 242.23 milliseconds); assay type: toxicity, tissue-based
Plasmodium falciparum [5] = test: Antiplasmodial activity against gametocytes of Plasmodium falciparum NF54 infected in Anopheles stephensi mosquitoes after 24 hrs by standard membrane feeding assay; assay type: functional, organism-based; conditions: NF54, 24 h
[6] = Cardiotoxicity in Langendorff perfused Wistar rat heart assessed as frequency of heart rate at 0.1 uM by electrocardiography (reference value: 247.05 to 275.90 bpm); assay type: toxicity, tissue-based
[7] = Cardiotoxicity in Langendorff perfused Wistar rat heart assessed as QTc interval time at 3 uM by electrocardiography (reference value: 76.45 to 80.07 milliseconds); assay type: toxicity, tissue-based
[8] = Cardiotoxicity in Langendorff perfused Wistar rat heart assessed as reduction of left ventricular pressure; assay type: toxicity, tissue-based
hERG (KCNH2) = hERG (KCNH2) (Homo sapiens, UniProt Q12809); test: Inhibition of human ERG at 50 uM
Sequence of hERG (KCNH2) (Q12809 whole entry): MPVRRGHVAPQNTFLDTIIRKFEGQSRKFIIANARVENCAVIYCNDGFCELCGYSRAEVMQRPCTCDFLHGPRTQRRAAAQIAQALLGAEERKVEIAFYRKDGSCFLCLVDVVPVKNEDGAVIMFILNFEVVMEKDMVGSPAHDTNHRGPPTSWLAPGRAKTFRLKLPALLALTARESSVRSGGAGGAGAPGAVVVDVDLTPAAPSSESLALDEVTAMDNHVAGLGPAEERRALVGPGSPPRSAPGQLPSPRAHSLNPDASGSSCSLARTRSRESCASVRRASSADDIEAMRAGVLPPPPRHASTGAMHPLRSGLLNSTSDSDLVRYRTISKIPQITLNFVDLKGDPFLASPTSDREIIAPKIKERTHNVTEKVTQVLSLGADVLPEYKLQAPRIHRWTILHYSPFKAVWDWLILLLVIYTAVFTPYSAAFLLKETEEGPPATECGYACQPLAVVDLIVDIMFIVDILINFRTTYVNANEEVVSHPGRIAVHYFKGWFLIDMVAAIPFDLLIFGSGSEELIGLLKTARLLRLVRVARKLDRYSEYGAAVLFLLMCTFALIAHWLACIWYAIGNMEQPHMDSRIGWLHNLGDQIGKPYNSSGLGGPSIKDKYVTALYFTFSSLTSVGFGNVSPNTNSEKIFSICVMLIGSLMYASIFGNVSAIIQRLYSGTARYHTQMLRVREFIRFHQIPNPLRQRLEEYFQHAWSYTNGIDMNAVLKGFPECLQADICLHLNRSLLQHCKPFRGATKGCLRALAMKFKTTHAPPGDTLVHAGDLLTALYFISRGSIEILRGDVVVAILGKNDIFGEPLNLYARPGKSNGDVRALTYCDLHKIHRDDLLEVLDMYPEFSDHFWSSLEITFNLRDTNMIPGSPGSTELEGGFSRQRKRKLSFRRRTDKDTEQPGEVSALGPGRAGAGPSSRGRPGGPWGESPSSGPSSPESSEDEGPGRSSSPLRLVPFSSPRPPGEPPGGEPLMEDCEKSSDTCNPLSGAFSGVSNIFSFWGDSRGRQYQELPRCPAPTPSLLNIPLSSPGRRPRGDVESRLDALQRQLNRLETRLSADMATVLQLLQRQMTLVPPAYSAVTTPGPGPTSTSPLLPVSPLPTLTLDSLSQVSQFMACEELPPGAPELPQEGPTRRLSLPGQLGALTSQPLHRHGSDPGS

CaV1.2 channel = CaV1.2 channel (Rattus norvegicus, UniProt P22002); test: Inhibition of CaV1.2 channel in rat tail artery myocytes assessed as reduction in Ba2+ current at 10 uM at -50 mV holding potential by whole-cell patch-clamp assay; assay type: cell-based
Sequence of CaV1.2 channel (P22002 whole entry): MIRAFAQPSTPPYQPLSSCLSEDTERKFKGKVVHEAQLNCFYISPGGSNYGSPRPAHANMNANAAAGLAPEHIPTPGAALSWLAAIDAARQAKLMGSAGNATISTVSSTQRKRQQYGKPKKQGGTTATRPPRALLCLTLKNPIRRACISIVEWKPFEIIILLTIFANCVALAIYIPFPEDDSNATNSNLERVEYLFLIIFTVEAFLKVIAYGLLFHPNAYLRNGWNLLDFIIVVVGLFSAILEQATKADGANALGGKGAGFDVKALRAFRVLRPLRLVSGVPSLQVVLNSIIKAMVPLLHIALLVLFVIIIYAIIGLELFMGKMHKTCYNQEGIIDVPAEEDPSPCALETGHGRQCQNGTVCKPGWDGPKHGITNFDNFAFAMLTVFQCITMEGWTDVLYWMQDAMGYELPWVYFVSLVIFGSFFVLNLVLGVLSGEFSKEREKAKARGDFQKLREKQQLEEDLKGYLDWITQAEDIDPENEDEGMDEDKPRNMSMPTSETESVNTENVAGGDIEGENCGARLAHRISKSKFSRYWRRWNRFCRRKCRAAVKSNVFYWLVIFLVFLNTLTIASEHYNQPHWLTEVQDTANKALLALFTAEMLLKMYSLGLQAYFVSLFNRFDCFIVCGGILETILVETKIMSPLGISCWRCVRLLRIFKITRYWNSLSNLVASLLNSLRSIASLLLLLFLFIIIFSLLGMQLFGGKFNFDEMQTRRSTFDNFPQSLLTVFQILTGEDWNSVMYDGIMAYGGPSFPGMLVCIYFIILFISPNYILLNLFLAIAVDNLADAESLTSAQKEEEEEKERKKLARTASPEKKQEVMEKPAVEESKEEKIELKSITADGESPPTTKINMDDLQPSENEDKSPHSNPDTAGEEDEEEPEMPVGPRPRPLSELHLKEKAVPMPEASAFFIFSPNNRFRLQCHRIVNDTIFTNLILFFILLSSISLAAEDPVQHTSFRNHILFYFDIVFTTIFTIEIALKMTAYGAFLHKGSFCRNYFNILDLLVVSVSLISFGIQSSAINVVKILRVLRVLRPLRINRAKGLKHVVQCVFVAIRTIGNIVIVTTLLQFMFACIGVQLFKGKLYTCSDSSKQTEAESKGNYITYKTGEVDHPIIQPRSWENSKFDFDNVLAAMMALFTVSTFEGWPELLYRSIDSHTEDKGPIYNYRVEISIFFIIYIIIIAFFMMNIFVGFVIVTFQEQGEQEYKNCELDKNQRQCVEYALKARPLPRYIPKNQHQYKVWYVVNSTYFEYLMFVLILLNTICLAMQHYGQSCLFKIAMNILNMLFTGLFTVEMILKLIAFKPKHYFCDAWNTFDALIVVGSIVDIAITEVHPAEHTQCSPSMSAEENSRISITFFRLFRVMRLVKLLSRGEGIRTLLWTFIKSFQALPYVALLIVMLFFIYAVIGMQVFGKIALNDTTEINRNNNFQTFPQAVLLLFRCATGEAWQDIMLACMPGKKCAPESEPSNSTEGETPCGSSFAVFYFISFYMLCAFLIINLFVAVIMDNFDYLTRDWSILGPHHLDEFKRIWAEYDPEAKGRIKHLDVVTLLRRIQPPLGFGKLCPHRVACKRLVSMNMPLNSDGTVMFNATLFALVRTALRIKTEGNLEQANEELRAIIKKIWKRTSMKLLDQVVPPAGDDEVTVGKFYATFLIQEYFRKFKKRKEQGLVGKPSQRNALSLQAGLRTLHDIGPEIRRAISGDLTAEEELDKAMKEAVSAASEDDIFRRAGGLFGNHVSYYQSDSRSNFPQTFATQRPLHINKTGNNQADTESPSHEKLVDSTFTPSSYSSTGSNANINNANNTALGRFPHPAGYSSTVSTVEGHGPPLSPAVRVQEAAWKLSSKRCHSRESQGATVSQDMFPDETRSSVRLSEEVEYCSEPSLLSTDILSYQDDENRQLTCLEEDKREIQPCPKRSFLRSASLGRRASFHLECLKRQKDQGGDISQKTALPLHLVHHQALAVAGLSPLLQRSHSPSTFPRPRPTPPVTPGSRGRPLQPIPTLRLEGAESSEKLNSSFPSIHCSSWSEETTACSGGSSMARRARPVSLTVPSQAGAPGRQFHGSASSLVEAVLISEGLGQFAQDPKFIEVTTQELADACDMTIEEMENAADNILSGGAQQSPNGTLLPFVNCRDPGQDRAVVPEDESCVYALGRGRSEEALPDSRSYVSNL
How it was run: (§2)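 Freshly isolated rat tail artery smooth muscle cells (collagenase digestion), whole-cell patch clamp at 20–22 °C. External solution: 5 mM Ba2+, 30 mM TEA; Cs+-based internal solution, pH 7.4. Currents from 250-ms pulses to 0 mV from Vh −50 mV at 0.067 Hz, after 7–10 min stabilisation. Leak corrected with 10 μM nifedipine. Peak current as % of control; n = 3–6 cells from ≥3 animals.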

Plasmodium falciparum [9] = test: Antiplasmodial activity against chloroquine-sensitive Plasmodium falciparum D10 after 72 hrs by lactate dehydrogenase assay; assay type: functional, organism-based; conditions: D10, 72 h; how it was run: as §1
[10] = Cardiotoxicity in Langendorff perfused Wistar rat heart assessed as QRS interval time at 10 uM by electrocardiography (reference value: 13.31 to 14.35 milliseconds); assay type: toxicity, tissue-based
[11] = Cardiotoxicity in Langendorff perfused Wistar rat heart assessed as QTc interval time at 10 uM by electrocardiography (reference value: 76.45 to 80.07 milliseconds); assay type: toxicity, tissue-based
[12] = Cardiotoxicity in Langendorff perfused Wistar rat heart assessed as frequency of heart rate at 1 uM by electrocardiography (reference value: 247.05 to 275.90 bpm); assay type: toxicity, tissue-based
[13] = Cardiotoxicity in Langendorff perfused Wistar rat heart assessed as cycle length interval time at 0.1 uM by electrocardiography (reference value: 217.15 to 242.23 milliseconds); assay type: toxicity, tissue-based
[14] = biological target: T1, Phosphoethanolamine N-methyltransferase (Plasmodium falciparum) (UniProt Q8IDQ9); test: Inhibition of plasmodium falciparum phosphoethanolamine N-methyltransferase expressed in Escherichia coli assessed as remaining enzyme activity at 100 uM using phosphoethanolamine as substrate and [methyl-14C] SAM by radiochemical assay
T1 sequence (whole entry): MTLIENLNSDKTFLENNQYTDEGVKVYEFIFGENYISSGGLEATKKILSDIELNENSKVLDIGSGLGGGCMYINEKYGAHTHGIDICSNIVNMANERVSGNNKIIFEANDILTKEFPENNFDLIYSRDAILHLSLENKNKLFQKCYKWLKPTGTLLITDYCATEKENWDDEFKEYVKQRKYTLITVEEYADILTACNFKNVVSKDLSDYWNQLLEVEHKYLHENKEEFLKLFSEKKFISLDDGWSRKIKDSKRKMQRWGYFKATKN
How it was run: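 Recombinant PfPMT purified from E. coli, 2 μg per 100 μL reaction. Buffer 0.1 M HEPES-KOH pH 8.0, 2 mM Na2EDTA, 10% glycerol, 5% DMSO, with 30 μM SAM (100 nCi [methyl-14C]SAM) and 55 μM phosphoethanolamine; radiochemical read-out.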

[15] = Cardiotoxicity in Langendorff perfused Wistar rat heart assessed as PQ interval time at 1 uM by electrocardiography (reference value: 41.13 to 42.63 milliseconds); assay type: toxicity, tissue-based
[16] = biological target: Voltage-dependent L-type calcium channel subunit alpha-1C (Rattus norvegicus, UniProt P22002); test: Inhibition of CaV1.2 channel in rat tail artery myocytes assessed as reduction in Ba2+ current at -50 mV holding potential by whole-cell patch-clamp assay; assay type: cell-based; conditions: rat; how it was run: as §2
Sequence of Voltage-dependent L-type calcium channel subunit alpha-1C (P22002 whole entry, the tested form may be a part): as the sequence (P22002 whole entry) above

[17] = Cardiotoxicity in Langendorff perfused Wistar rat heart assessed as PQ interval time at 10 uM by electrocardiography (reference value: 41.13 to 42.63 milliseconds); assay type: toxicity, tissue-based
[18] = Cardiotoxicity in Langendorff perfused Wistar rat heart assessed as coronary perfusion pressure at 0.1 to 10 uM; assay type: toxicity, tissue-based
[19] = Cardiotoxicity in Langendorff perfused Wistar rat heart assessed as QRS interval time at 1 uM by electrocardiography (reference value: 13.31 to 14.35 milliseconds); assay type: toxicity, tissue-based
[20] = Cardiotoxicity in Langendorff perfused Wistar rat heart assessed as frequency of heart rate at 3 uM by electrocardiography (reference value: 247.05 to 275.90 bpm); assay type: toxicity, tissue-based
[21] = Cardiotoxicity in Langendorff perfused Wistar rat heart assessed as QRS interval time at 0.1 uM by electrocardiography (reference value: 13.31 to 14.35 milliseconds); assay type: toxicity, tissue-based
Plasmodium falciparum [22] = test: Antiplasmodial activity against Plasmodium falciparum sexual stage forms; assay type: functional, organism-based
[23] = Cardiotoxicity in Langendorff perfused Wistar rat heart assessed as QTc interval time at 1 uM by electrocardiography (reference value: 76.45 to 80.07 milliseconds); assay type: toxicity, tissue-based
[24] = Cardiotoxicity in Langendorff perfused Wistar rat heart assessed as PQ interval time at 0.1 uM by electrocardiography (reference value: 41.13 to 42.63 milliseconds); assay type: toxicity, tissue-based
[25] = Cardiotoxicity in Langendorff perfused Wistar rat heart assessed as PQ interval time at 3 uM by electrocardiography (reference value: 41.13 to 42.63 milliseconds); assay type: toxicity, tissue-based
[26] = Cardiotoxicity in Langendorff perfused Wistar rat heart assessed as QTc interval time at 0.1 uM by electrocardiography (reference value: 76.45 to 80.07 milliseconds); assay type: toxicity, tissue-based
Plasmodium falciparum [27] = test: Gametocytocidal activity against Plasmodium falciparum 3D7 elo1-pfs16-CBG99 late-stage (4 to 5) gametocytes assessed as inhibition of parasite viability after 72 hrs by luciferase reporter assay; assay type: functional, organism-based; conditions: 3D7 elo1-pfs16-CBG99, 72 h
How it was run: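 Transgenic 3D7elo1-pfs16-CBG99 gametocytes express CBG99 luciferase from the pfs16 promoter. Stage IV–V gametocytes (Giemsa-checked) were exposed at day 8–10 after NAG addition to serial dilutions in complete medium for 72 h. Samples at 2% haematocrit were then mixed 1:1 with D-luciferin (1 mM, pH 5.5 citrate) for 10 min and luminescence was read. IC50 came from non-linear regression, mean of ≥3 experiments in duplicate.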

[28] = Cardiotoxicity in Langendorff perfused Wistar rat heart assessed as cycle length interval time at 10 uM by electrocardiography (reference value: 217.15 to 242.23 milliseconds); assay type: toxicity, tissue-based
[29] = Cardiotoxicity in Langendorff perfused Wistar rat heart assessed as frequency of heart rate at 10 uM by electrocardiography (reference value: 247.05 to 275.90 bpm); assay type: toxicity, tissue-based
[30] = Cardiotoxicity in Langendorff perfused Wistar rat heart assessed as QRS interval time at 3 uM by electrocardiography (reference value: 13.31 to 14.35 milliseconds); assay type: toxicity, tissue-based
Plasmodium falciparum [31] = test: Gametocytocidal activity against Plasmodium falciparum late stage gametocytes; assay type: functional, organism-based
[32] = Cytotoxicity against mouse NIH/3T3 cells after 24 hrs by neutral red uptake assay; assay type: cell-based, NIH3T3; conditions: read-out: TC50
How it was run: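 NIH3T3 cells exposed for 24 h; viability by neutral red uptake. Mean of three experiments, six replicates each.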

Plasmodium falciparum [33] = test: Gametocytocidal activity against Plasmodium falciparum NF54 HGL gametocytes assessed as inhibition of parasite viability after 72 hrs by ONE-Glo reagent based luminescence assay; assay type: functional, organism-based
How it was run: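 NF54 gametocytes raised in 5% haematocrit RPMI1640/10% human serum, with 50 mM NAG on days 4–9. Mainly stage IV gametocytes isolated on day 11 by Percoll gradient and seeded at 5000 cells/well, final DMSO 0.1%. Incubated 72 h at 37 °C, 3% O2, 4% CO2; viability by ONE-Glo luminescence.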

Plasmodium falciparum [34] = test: Antiplasmodial activity against asexual blood stage Plasmodium falciparum NF54 after 72 hrs by SYBR green-based fluorometric analysis; assay type: functional, organism-based; conditions: NF54, 72 h
How it was run: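 Asexual NF54 seeded at 0.83% parasitaemia, 1.5% haematocrit, in RPMI1640 with 10% human serum. Serial dilutions, final DMSO 0.1%. Incubated 72 h at 37 °C under 3% O2, 4% CO2, then read by SYBR Green fluorescence.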

With Clc1cc(Br)ccc1-c1ccc(CNCC2CCNCC2)o1 the Time [1] was 233.9 ms, the IC50 (Plasmodium falciparum [2]) was 2.3 µM and the IC50 (Plasmodium falciparum [3]) was less than 1 µM. It also gave a Time [4] of 232.48 ms, an EC50 (Plasmodium falciparum [5]) of 0.07 µM and an Activity [6] of 256.15 bpm. For the same compound, the Time [7] was 82.1 ms, the Activity [8] was “Dose-dependent effect” and the inhibition at 50 µM (hERG (KCNH2)) was 83%. It also gave an inhibition at 10 µM (CaV1.2 channel) of 57%, an IC50 (Plasmodium falciparum [9]) of 0.77 µM and a Time [10] of 23.75 ms. For the same compound, the Time [11] was 80.99 ms, the Activity [12] was 258.35 bpm and the Time [13] was 235.08 ms. For the same compound, the Activity [14] was 92%, the Time [15] was 42.5 ms and the “inhibition (INH)” value [16] was “Dose-dependent effect”. The Time [17] was 67.5 ms, the Activity [18] was “Non-Toxic” and the Time [19] was 15.8 ms. For the same compound, the Activity [20] was 257.71 bpm, the Time [21] was 14.25 ms and the IC50 (Plasmodium falciparum [22]) was less than 1 µM. For the same compound, the Time [23] was 80.93 ms, the Time [24] was 42.29 ms and the Time [25] was 47.9 ms. For the same compound, the Time [26] was 81.51 ms, the IC50 (Plasmodium falciparum [27]) was 1.2 µM and the Time [28] was 272.57 ms. It also gave an Activity [29] of 222.74 bpm, a Time [30] of 17.46 ms and an IC50 (Plasmodium falciparum [31]) of less than 1 µM.
For N#Cc1ccc(-c2ccc(CNCC3CCNCC3)o2)cc1, the IC50 (Plasmodium falciparum [2]) was 6.3 µM, the IC50 (Plasmodium falciparum [9]) was 1.1 µM and the Activity [14] was 73.2%. For the same compound, the IC50 (Plasmodium falciparum [27]) was 18.4 µM.
Work on Clc1cc(-c2ccccc2)ccc1-c1ccc(CNCC2CCNCC2)o1 yielded an IC50 (Plasmodium falciparum [2]) of 3 µM, an IC50 (Plasmodium falciparum [9]) of 1 µM and a CC50 at 24 h [32] of 5 µM. For the same compound, the IC50 (Plasmodium falciparum [27]) was 1.4 µM.
In the case of Clc1ccc(-c2nnc(CNCC3CCNCC3)[nH]2)cc1, the IC50 (Plasmodium falciparum [2]) is reported as greater than 13 µM, the IC50 (Plasmodium falciparum [9]) is reported as greater than 13 µM and the IC50 (Plasmodium falciparum [27]) is reported as greater than 13 µM.
For Fc1ccc(-c2ccc(CNCC3CCNCC3)o2)cc1, the IC50 (Plasmodium falciparum [2]) was 7.9 µM, the IC50 (Plasmodium falciparum [9]) was 2.1 µM and the IC50 (Plasmodium falciparum [27]) was 6 µM.
Work on COc1ccccc1-c1ccc(CNCC2CCNCC2)o1 yielded an IC50 (Plasmodium falciparum [2]) greater than 15 µM, an IC50 (Plasmodium falciparum [9]) of 10 µM and a CC50 at 24 h [32] of 53 µM. The IC50 (Plasmodium falciparum [27]) was 11.8 µM.
In the case of Oc1ccccc1-c1ccc(CNCC2CCNCC2)o1, the IC50 (Plasmodium falciparum [2]) is reported as 9.6 µM, the IC50 (Plasmodium falciparum [33]) is reported as 0.29 µM and the IC50 (Plasmodium falciparum [9]) is reported as 4.4 µM. It also gave an IC50 (Plasmodium falciparum [34]) of 0.26 µM, a CC50 at 24 h [32] of 7 µM and an IC50 (Plasmodium falciparum [27]) of 8.3 µM.
In the case of C[N+](C)(C)CCCNCc1ccc(-c2ccc(Cl)cc2Br)o1, the IC50 (Plasmodium falciparum [2]) is reported as 5.5 µM, the IC50 (Plasmodium falciparum [9]) is reported as 2.5 µM and the IC50 (Plasmodium falciparum [27]) is reported as greater than 24 µM.
FC(F)(F)c1ccc(-c2ccc(CNCC3CCNCC3)o2)cc1 gave an IC50 (Plasmodium falciparum [2]) of 1.5 µM, an IC50 (Plasmodium falciparum [9]) of 0.41 µM and a CC50 at 24 h [32] of 50 µM. For the same compound, the IC50 (Plasmodium falciparum [27]) was 1.9 µM.
In the case of Brc1ccc2cc(CNCC3CCNCC3)sc2c1, the IC50 (Plasmodium falciparum [2]) is reported as 1.5 µM, the IC50 (Plasmodium falciparum [33]) is reported as 0.053 µM and the IC50 (Plasmodium falciparum [9]) is reported as 1 µM. It also gave an IC50 (Plasmodium falciparum [34]) of 0.73 µM and an IC50 (Plasmodium falciparum [27]) of 1.4 µM.
